# Published values collected from several papers.
# Protocols differ between the studies behind these lines. pIC50: −log10 of the molar value.
# Cell line: A549
# Effect on: cell growth or viability
SMILES,technique,time,endpoint,result
O=C(Nc1ccc(Cl)cc1)Nc1nc2cc(-c3ccc4ncn(CCN5CCOCC5)c(=O)c4c3)ccc2s1,MTT,72 h,pIC50,< 4.70
CCCCn1cnc2ccc(-c3ccc(NC(=O)c4ccccc4)nc3)cc2c1=O,CCK-8,72 h,pIC50,< 5.00
CC(=NNC(=O)c1cc(-c2ccccc2)n(-c2ccc(S(N)(=O)=O)cc2)n1)c1ccc(C)cc1,fluorescence,48 h,pIC50,4.95
COC(=O)c1cc(C(C)=NNc2nc(-c3cccc4cc[nH]c34)cs2)ccc1O,MTT,96 h,pIC50,4.03
Cc1ccc(NC(=O)Nc2nc3cc(-c4ccc5ncn(Cc6ccccc6)c(=O)c5c4)ccc3s2)cc1,MTT,72 h,pIC50,5.12
O=C(Cn1cc(COc2ncnc3[nH]cnc23)nn1)Nc1ccc(O)cc1,MTT,,pIC50,4.58
O=C(N[C@@H](CSCc1nc2cc([N+](=O)[O-])ccc2[nH]1)C(=O)NO)c1ccccc1,MTT,48 h,pIC50,> 3.30
CC(C)[C@@H]1NC(=O)[C@@H](CCCNC(=N)N)NC(=O)[C@H]([C@@H](C)O)NC(=O)[C@@H](CCCN)NC(=O)[C@H](Cc2ccccc2)NC(=O)[C@@H](Cc2ccc(O)cc2)NC1=O,ATP luminescence,,pIC50,< 4.00
Cc1ccc(NNc2nc3c(Cl)cc(Cl)cc3c(=O)n2-c2ccccc2)cc1,MTT,48 h,pIC50,< 3.70
COc1cccc2c1C(=O)c1c(O)c3c(c(O)c1C2=O)C[C@@](O)(C(=O)CO)C[C@@H]3O[C@H]1C[C@H](N)[C@H](O)[C@H](C)O1,MTT,,IC50,3.87 µg/mL
O=[N+]([O-])c1ccc(NC(=S)N/N=C/c2cccc3cc4ccccc4nc23)cc1,MTT,48 h,pIC50,< 4.30
CCCC(=O)Nc1ccc(-c2ccc3ncn(CCC)c(=O)c3c2)cn1,CCK-8,72 h,pIC50,6.34
OC1CCN(c2ccc(/C=N/NC(=S)Nc3ccc(Br)cc3)cc2)CC1,MTT,24 h,pIC50,5.73
COc1cc(CNc2ccc(C(=O)O)cc2)cc(OC)c1O,resazurin,72 h,pIC50,< 4.00
CCCCC(=O)Nc1ccc(-c2ccc3ncn(CCF)c(=O)c3c2)cn1,CCK-8,72 h,pIC50,< 5.00
O=C(NO)Nc1nc2c(Cl)cc(Cl)cc2c(=O)n1-c1ccc(Cl)cc1,MTT,48 h,pIC50,< 3.70
CCCCCC(=O)Nc1ccc(-c2ccc3ncn(Cc4ccccc4)c(=O)c3c2)cn1,CCK-8,72 h,pIC50,< 5.00
O=C(O)c1ccc(NCc2ccc(Cl)cc2)cc1,resazurin,72 h,pIC50,< 4.00
C/C(=N\C(=O)/N=C(\C)c1c(O)c2ccccc2oc1=O)c1c(O)c2ccccc2oc1=O,MTT,48 h,pIC50,4.71
CCCNC(=S)N/N=C/c1cccc2cc3ccccc3nc12,MTT,48 h,pIC50,< 4.30
Cc1ccc(NNc2nc3ccc(Br)cc3c(=O)n2-c2ccccc2)cc1,MTT,48 h,pIC50,4.76
OC1CCN(c2ccc(/C=N/NC(=S)Nc3ccc(F)cc3)cc2)CC1,MTT,24 h,pIC50,5.55
C(=N\Nc1cc(N/N=C/c2cccc3cccnc23)ncn1)/c1cccc2cccnc12,MTT,48 h,pIC50,4.83
O=C(Nc1ccc(Br)cc1)Nc1nc2cc(-c3ccc4ncn(Cc5ccccc5)c(=O)c4c3)ccc2s1,MTT,72 h,pIC50,< 4.70
CC(C)[C@@H]1NC(=O)[C@@H](CCCNC(=N)N)NC(=O)[C@H]([C@@H](C)O)NC(=O)[C@@H](CN)NC(=O)[C@H](Cc2ccccc2)NC(=O)[C@@H](Cc2ccccc2)NC1=O,ATP luminescence,,pIC50,4.10
CC(=O)Nc1nc2cc(-c3ccc4ncn(Cc5ccccc5)c(=O)c4c3)ccc2s1,MTT,72 h,pIC50,< 4.70
CCCCn1cnc2ccc(-c3ccc(NC(=O)NC(C)(C)C)nc3)cc2c1=O,CCK-8,72 h,pIC50,< 5.00
CC(C)[C@H](NC(=O)[C@H](Cc1c[nH]c2ccccc12)NC(=O)[C@H](Cc1c[nH]cn1)NC(=O)[C@H](CCCNC(=N)N)NC(=O)[C@H](CCCNC(=N)N)NC(=O)[C@H](Cc1c[nH]c2ccccc12)NC(=O)[C@H](Cc1c[nH]c2ccccc12)NC(=O)[C@H](Cc1c[nH]cn1)NC(=O)[C@H](Cc1c[nH]c2ccccc12)NC(=O)[C@H](CCCNC(=N)N)NC(=O)[C@@H](N)CCCCN)C(=O)N[C@H](C(=O)N[C@@H](Cc1c[nH]c2ccccc12)C(N)=O)C(C)C,MTT,24 h,pIC50,3.97
NS(=O)(=O)c1ccc(-n2nc(C(=O)NN=Cc3cccnc3)cc2-c2ccccc2)cc1,fluorescence,48 h,pIC50,4.61
O=C(Nc1nc2cc(-c3ccc4ncn(Cc5ccccc5)c(=O)c4c3)ccc2s1)NC1CCCCC1,MTT,72 h,pIC50,4.91
CCCn1cnc2ccc(-c3ccc(NC(=O)CC)nc3)cc2c1=O,CCK-8,72 h,pIC50,5.63
CNC(=O)c1cc(Oc2ccc(NC(=O)Nc3ccc(Cl)c(C(F)(F)F)c3)cc2)ccn1,MTT,48 h,pIC50,4.91
C/C(=N\C1CCCCC1/N=C(\C)c1c(O)c2ccccc2oc1=O)c1c(O)c2ccccc2oc1=O (centres unmarked),MTT,48 h,pIC50,5.18
COc1ccc(NC(=O)Nc2nc3cc(-c4ccc5ncn(CCN(C)C)c(=O)c5c4)ccc3s2)cc1,MTT,72 h,pIC50,5.26
COc1cc(CNc2ccc(C(=O)O)cc2)ccc1O,resazurin,72 h,pIC50,< 4.00
O=C(C=Cc1ccc(OCCCOc2ccc(C=CC(=O)c3cccs3)cc2)cc1)c1cccs1,MTT,48 h,pIC50,4.03
OC1CCN(c2ccc(/C=N/NC(=S)NCCc3ccccc3)cc2)CC1,MTT,24 h,pIC50,5.88
O=c1[nH]cc(F)c(=O)[nH]1,MTT,48 h,pIC50,4.37
CCCCn1cnc2ccc(-c3ccc(NC(=O)Nc4ccc(C)cc4)nc3)cc2c1=O,CCK-8,72 h,pIC50,< 5.00
COc1cccc(NC(=O)Nc2nc3cc(-c4ccc5ncn(Cc6ccccc6)c(=O)c5c4)ccc3s2)c1,MTT,72 h,pIC50,5.47
CCCCC(=O)Nc1ccc(-c2ccc3ncn(CC#N)c(=O)c3c2)cn1,CCK-8,72 h,pIC50,< 5.00
O=C(Nc1cc(C(F)(F)F)cc(C(F)(F)F)c1)Nc1nc2cc(-c3ccc4ncn(Cc5ccccc5)c(=O)c4c3)ccc2s1,MTT,72 h,pIC50,5.27
CSc1ccc(CNc2ccc(C(=O)O)cc2)cc1,resazurin,72 h,pIC50,< 4.00
CC1CCC(C(C)C)C(OC2=C(Cl)C(=O)c3ccccc3C2=O)C1 (centres unmarked),MTT,24 h,IC50,> 50 µg/mL
